Results gathered from unrelated publications.
Protocols differ between the studies behind these lines.

SMILES | cell line | test | conditions | endpoint | result
CC(C)[C@H](N)C(=O)N1CCC[C@H]1B(O)O | THP-1 | cell growth or viability, ATP luminescence | 48 h | IC50 | 206 nM
C=CC(=O)Nc1cc(Nc2nccc(-c3cn(C)c4ccccc34)n2)c(OC)cc1N(C)CCN(C)C | Calu-3 | cell growth or viability | 72 h | IC50 | 650 nM
O=c1ccc2cc3ccoc3cc2o1 | HEp-2 | cell growth or viability, WST-1 | 48 h | IC50 | 20500 nM
Cn1cncc1[C@@](N)(c1ccc(Cl)cc1)c1ccc2c(c1)c(-c1cccc(Cl)c1)cc(=O)n2C | FaDu | cell growth or viability | 72 h | IC50 | 2730 nM
c1ccc([C@@H]2C[C@H]2NC2CCNCC2)cc1 | TF-1a | cell growth or viability, resazurin | 96 h | EC50 | 1.55 nM
CCCCCCCC(=O)SCC/C=C/[C@@H]1CC(=O)NCc2nc(cs2)C2=N[C@@](C)(CS2)C(=O)N[C@@H](C(C)C)C(=O)O1 | SW-620 | cell growth or viability, resazurin | 48 h | IC50 | 26.5 nM
CC(C)[C@@H]1NC(=O)[C@H](CO)NC(=O)[C@H](CO)NC(=O)[C@H](CO)N(C)C(=O)[C@H](CC(=O)O)NC(=O)[C@H](CO)NC(=O)[C@H](Cc2ccccc2)NC(=O)CSC[C@@H](C(=O)NCC(N)=O)NC(=O)[C@H](CC(N)=O)NC(=O)[C@H](CCCNC(=N)N)NC(=O)[C@H](C)NC(=O)[C@H](Cc2ccc(-c3ccccc3)cc2)NC(=O)[C@H](CC(N)=O)NC(=O)[C@@H]2CCCN2C1=O | SJSA-1 | cell growth or viability |  | EC50 | > 30000 nM
C/C1=C/C(=O)O[C@@H]2C[C@@H](CC[C@H](C)/C=C\C=C\CC1)O[C@@](O)([C@@H]1CSC(=O)N1)C2 | MCF7 | cell growth or viability, MTT | 72 h | IC50 | 480 nM
COc1cc2c3c(n(CCCNCCO)c(=O)c2cc1OC)-c1cc2c(cc1C3=O)OCO2 | MCF7 | cell growth or viability, SRB |  | GI50 | < 10 nM
COc1c2c(cc3c1OCO3)[C@]13C=C[C@H](OC)C[C@@H]1[N@](C2)C[C@H]3OC(=O)c1ccco1 | SAOS-2 | cell growth or viability, WST-1 |  | IC50 | > 10000 nM
COc1cc2c3c(n(CCCN4CCOCC4)c(=O)c2cc1OC)-c1cc2c(cc1C3=O)OCO2 | P388 | cell growth or viability | 72 h | IC50 | 0.154 µg/mL
C[C@@H](O)[C@H](NC(=O)[C@H](CCCNC(=N)N)NC(=O)[C@H](CC(N)=O)NC(=O)[C@H](CC(N)=O)NC(=O)[C@@H](N)CCCNC(=N)N)C(=O)N[C@@H](CO)C(=O)NCC(=O)N[C@@H](Cc1ccccc1)C(=O)N[C@@H](CCCCN)C(=O)N[C@@H](Cc1c[nH]c2ccccc12)C(=O)O | THP-1 | cell growth or viability, ATP luminescence | 48 h | IC50 | 1800 nM
C1COCCN1.COc1ccc(/C=C\c2cc(I)c(OC)c(I)c2)cc1OP(=O)(O)O | MCF7 | cell growth or viability, SRB | 48 h | GI50 | 0.066 µg/mL
N.N.[Cl][Pt][Cl] | MCF7 | cell growth or viability, SRB |  | EC50 | 3600 nM
CCN1C(=O)SCC1C1(OC)CC2CC(CCC(C)C=CC=CCCC(C)=CC(=O)O2)O1 (stereo not drawn) | MCF7 | cell growth or viability, MTT | 72 h | IC50 | 20600 nM
O=c1ccc2ccc3occc3c2o1 | HEp-2 | cell growth or viability, WST-1 | 48 h | IC50 | 11500 nM
Cc1c2ccncc2c(C)c2c1[nH]c1ccccc12 | THP-1 | TNF-α release, inhibitor | 17 h, LPS-stimulated | IC50 | 1570 nM
COc1c2c(cc3c1OCO3)[C@]13C=C[C@H](OC)C[C@@H]1[N@](C2)C[C@H]3OC(=O)c1ccoc1 | SAOS-2 | cell growth or viability, WST-1 |  | IC50 | > 10000 nM
